RGS4 inh: inhibitors of human RGS4; P49798; HEK293 M3R/RGS4 inducible, Fluo-4 calcium flux; hits give high values; triggered by carbachol at its EC20; B-score at 10 µM; 310,000 tested, 0.45% active;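 active = B-score, a plate-corrected calcium signal, over three deviations above library mean, with baseline fluorescence within five deviations of library mean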;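 note: RGS4 expression induced by doxycycline in cells with stable M3 receptor; B-score is computed from the integrated fluorescence ratio over baseline after carbachol; higher B-score means a larger calcium signal and so more RGS4 inhibition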
Target sequence (P49798 whole entry, looked up): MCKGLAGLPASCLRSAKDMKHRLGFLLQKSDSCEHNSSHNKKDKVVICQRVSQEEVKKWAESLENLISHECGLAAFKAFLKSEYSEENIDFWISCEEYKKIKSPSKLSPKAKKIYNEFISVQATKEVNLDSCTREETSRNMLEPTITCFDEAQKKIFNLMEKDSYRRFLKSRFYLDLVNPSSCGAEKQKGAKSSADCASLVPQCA
MrgX1 ag: activates human MrgX1 receptor signaling; Q96LB2; MrgX1-HEK293 cells, Fluo-4 calcium fluorescence, agonist mode; hits give high values; B-score at 10 µM; 310,000 tested, 0.44% active;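 active = calcium response B-score plate-corrected fluorescence ratio at least 3 library SD, with starting fluorescence B-score inside 5 SD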
Target sequence (Q96LB2 whole entry, looked up): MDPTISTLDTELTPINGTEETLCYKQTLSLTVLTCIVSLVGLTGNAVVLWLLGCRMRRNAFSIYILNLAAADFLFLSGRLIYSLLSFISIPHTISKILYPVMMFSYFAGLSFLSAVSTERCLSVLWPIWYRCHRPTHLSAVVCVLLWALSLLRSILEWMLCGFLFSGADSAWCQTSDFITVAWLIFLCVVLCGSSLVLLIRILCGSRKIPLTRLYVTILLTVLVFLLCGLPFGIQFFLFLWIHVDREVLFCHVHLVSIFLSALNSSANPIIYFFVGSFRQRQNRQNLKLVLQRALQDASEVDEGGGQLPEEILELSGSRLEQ
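Test system: Stable human MrgX1 HEK293 cell line | Schedule: Overnight plating before 1 h dye loading | Read-out basis: Baseline-normalised fluorescence change ratio, B-scored | Detection: Kinetic calcium dye fluorescence, Fluo-4 NW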
MrgX1 allo act: allosterically activates human MrgX1 receptor signaling; B-score at 10 µM; Q96LB2; 310,000 tested, 0.63% active; MrgX1-HEK293, Fluo-4 calcium flux, FDSS; hits give high values; AID 588675;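 active = plate-corrected calcium response at least 3 library SD above typical, normal starting fluorescence, not activating the receptor alone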;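 note: compound read alongside a low EC10 to EC30 dose of BAM8-22 agonist; peak minus trough fluorescence over baseline measured at the second addition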
MrgX1 antag: blocks BAM8-22 activation of human MrgX1 receptor | MRGX1-HEK293 calcium flux, Fluo-4, BAM8-22 antagonism; hits give low values | B-score at 10 µM | 310,000 tested, 1.3% active | Q96LB2 | AID 588676;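 active = calcium-response B-score plate-corrected more than 3 library SD below zero, starting fluorescence within 5 deviations, no agonist response on first addition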;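 note: peak minus trough fluorescence over baseline after final BAM8-22 challenge near maximal dose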
RGS4 act: potentiators or activators of RGS4; 310,000 tested, 0.92% active; HEK293 M3R/inducible RGS4, carbachol calcium flux Fluo4; hits give low values; AID 463111; B-score at 10 µM;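 active = B-score of the integrated calcium signal more than 4 SD below the library mean, with starting fluorescence not abnormally high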;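 note: negative B-score means reduced calcium response which marks RGS4 activation or potentiation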
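Reagent: ECmax carbachol challenge; Test system: M3R-expressing HEK293 line, RGS4 induced by doxycycline; Schedule: overnight RGS4 induction, 30 min dye load 37 °C, 20 min compound RT; Detection: calcium dye Fluo4 fluorescence; Read-out: Agonist-evoked peak-minus-minimum fluorescence over baseline, integrated ratio, B score.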
* = called active by the depositor; i = inactive; . = no result given. Rows were chosen to be rich in hits. Some 3.5% of all compounds tested hit in one or more screens of this group.

SMILES	RGS4 inh	MrgX1 ag	MrgX1 allo act	MrgX1 antag	RGS4 act
CCC(=O)N1CCN(c2ccc(NC(=O)c3cc4ccccc4o3)cc2Cl)CC1	i	i	i	i	-7.5*
CCOC(=O)c1sc(=S)n(Cc2ccccc2)c1N	i	47*	i	i	i
CCC(=O)Oc1ccc2c(C)cc(=O)oc2c1C(=O)CC	i	i	6.9*	i	i
Cc1nn(-c2ccccc2)c(N2CCCC2)c1/C=N/Nc1ccc(S(=O)(=O)Nc2ccccc2)cc1[N+](=O)[O-]	i	i	i	-5.1*	i
CCOc1ccc(CCNC(=O)c2cccc(S(=O)(=O)N3CC(C)OC(C)C3)c2)cc1OCC (configuration not stated)	i	i	i	-6.5*	i
Cc1cc(N=Nc2c(O)c3ccccc3[nH]c2=O)ccc1N=Nc1ccc(C(=O)N(C)C)cc1	i	.	.	.	-7.8*
C/C(=N\OC(=O)c1ccc(F)cc1)c1ccc(F)c(F)c1	i	i	i	i	i
Cc1ccc(S(=O)(=O)N2[C@@H](c3ccccc3F)C(C(=O)O)=CC[C@H]2c2ccc(Cl)c(Cl)c2)cc1	.	i	12*	i	.
O=[N+]([O-])c1ccc(NC(=S)NCCc2ccc(Cl)cc2)cc1	i	i	i	-6*	i
CCN(CC)C(=O)c1[nH]cnc1C(=O)N[C@@H](C)C(=O)OC(C)(C)C	i	i	i	i	i
NCC/C=C1/c2ccccc2CSc2ccccc21	i	i	i	i	-7*
CC(C)N1CCN(Cc2ccc(OCc3ccccc3)cc2)CC1CCO (configuration not stated)	i	i	i	i	-7*
O=C(c1ccco1)N1N=C(c2cccs2)CC1c1cc([N+](=O)[O-])ccc1O (configuration not stated)	i	i	7.1*	i	i
C=CCOc1cccc(C2/C(=C(/O)c3ccc(Cl)cc3)C(=O)C(=O)N2CCN2CCOCC2)c1 (configuration not stated)	i	i	i	-5*	i
Cc1cc(C)cc(S(=O)(=O)c2cn(C)c3cc(N4CCN(C)CC4)c(F)cc3c2=O)c1	i	i	i	i	i
COc1ccc2noc3c2c1C(=O)c1ccccc1-3	i	i	i	i	-7.2*
CCn1c(/C=C/c2ccc(O)cc2)nc2ccccc2c1=O	i	i	i	i	i
CC(C)C(=O)N1CCN(c2ccccc2NC(=O)COc2ccccc2)CC1	i	i	i	i	i
O=C1CC(c2ccccc2)CC(O)=C1C=NCCc1ccccc1 (configuration not stated)	i	i	11*	i	i
CC1N(C)c2cccc3cccc(c23)N1C	i	33*	i	i	i
CCN(CC)C(=O)NC(c1ccc(C)c(F)c1)C(Cl)(Cl)Cl (configuration not stated)	i	i	i	i	i
CCOC(=O)c1sc(NC(=O)CN2CC(C)OC(C)C2)nc1C (configuration not stated)	i	i	i	i	i
O=C(N/N=C/c1ccc(N2CCCCC2)o1)c1ccccc1[N+](=O)[O-]	i	i	i	i	i
Cc1cccc(C(=O)NN2C(=O)C3C(c4ccccc4)C=CC(c4ccccc4)C3C2=O)c1 (configuration not stated)	i	i	i	i	-7.1*
CCC(C)(C)NC(=O)CN(C(=O)C(=O)Nc1ccc2c(c1)OCCO2)N1CCOCC1	i	i	i	i	i
SMILES	RGS4 inh	MrgX1 ag	MrgX1 allo act	MrgX1 antag	RGS4 act
Cc1cc(C)n2nc(SCC(=O)Nc3c(C)n(C)n(-c4ccccc4)c3=O)nc2n1	i	i	i	-4.6*	i
Cc1ccc(C(=O)OCCc2sc[n+](Cc3ccccc3)c2C)cc1	i	i	i	i	-9.1*
O=C(Oc1ccc(Br)cc1C(=S)N1CCOCC1)c1ccc([N+](=O)[O-])cc1[N+](=O)[O-]	i	i	i	i	-7.5*
COc1ccc(-c2csc(Nc3ccccc3)n2)cc1	i	i	i	i	i
Cc1nc2ccccc2c(=O)n1CCN1CCOCC1	i	i	i	i	-7.4*
COC(=O)[C@@H]1C[C@@]2(O)[C@@H](O)[C@@H](O)[C@@H](O)C[C@H]2N1Cc1ccc(Cl)cc1	i	i	i	i	i
O=c1[nH]c2ccc(NC(=S)Nc3ccc(Cl)cc3)cc2[nH]1	i	i	i	i	i
CCN(c1ccccc1)S(=O)(=O)c1cccc(C(=O)N2CCN(S(=O)(=O)c3ccccc3)CC2)c1	i	i	i	i	i
CC1=NOC(=O)/C1=C/c1ccc(N(C)C)cc1	i	46*	i	i	i
CC(C)(C)C1=CC=C(C(C)(C)C)C(=O)C1=O	i	i	i	i	i
CCCCc1ccc(C2C(C#N)=C(N)SC(N)=C2C#N)s1	.	i	i	-9.6*	.
COc1ccc(S(=O)(=O)NCc2ccc(C(=O)NCc3cccnc3)cc2)cc1	i	i	i	i	i
CC[C@@H](C)[C@H](CNC)NC[C@@H](Cc1cccc2ccccc12)NCCc1cccc(C(F)(F)F)c1	i	i	i	i	-9.3*
Cc1ccc(S(=O)(=O)NCC2CCC(C(=O)NCc3cccnc3)CC2)cc1 (configuration not stated)	i	i	i	i	i
CC(C)c1ccc2nc3sc(C(=O)N4CCc5ccccc5C4)c(N)c3cc2c1	i	i	i	-5.8*	i
CCCCCOc1ccc(C(=O)CCN2CCOCC2)cc1	i	i	i	i	i
Cc1ccc(NC(=O)CCNS(=O)(=O)c2ccc3c(c2)CCC(=O)N3)c(Br)c1	i	i	i	i	i
CCOc1ccc(Oc2ccc(Cl)cc2N)cc1	i	i	i	i	i
Cc1ccc(C(=O)NNc2cc(=O)n(C)c(=O)n2C)cc1C	i	i	i	-5.1*	i
CO/N=C/C(c1ccc(Cl)nc1)S(=O)(=O)c1ccccc1 (configuration not stated)	i	i	i	i	i
CCCCn1c(SCC(=O)OCC)nc2c(sc(=S)n2-c2ccccc2OC)c1=O	i	i	i	i	i
CC(C)c1ccc(NC(=O)C(c2ccccc2)N2CC(=O)Nc3ccccc32)cc1 (configuration not stated)	i	i	i	i	i
O=C(On1c(-c2ccccc2)nc2ccccc2c1=O)c1ccco1	i	i	i	i	-8.1*
CCCC(=O)NC(=S)Nc1ccccc1N1CCOCC1	i	i	i	-7.7*	i

Source: PubChem BioAssay (Johns Hopkins Ion Channel Center)
